TDP2 inh: TDP2 (human) inhibition, absorbance primary screen; inhibition, % at 12.8 µM; O95551; recombinant TDP2, T5PNP hydrolysis, p-nitrophenol absorbance 415 nm; 370,000 compounds, 0.34% hits;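 active means inhibition above the mean of all tested compounds plus 3 SD, set per campaign, cut at about 25% in these data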;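 further: 0% = DMSO with enzyme and 100% = buffer with substrate but no TDP2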
Target sequence (O95551 whole entry, looked up): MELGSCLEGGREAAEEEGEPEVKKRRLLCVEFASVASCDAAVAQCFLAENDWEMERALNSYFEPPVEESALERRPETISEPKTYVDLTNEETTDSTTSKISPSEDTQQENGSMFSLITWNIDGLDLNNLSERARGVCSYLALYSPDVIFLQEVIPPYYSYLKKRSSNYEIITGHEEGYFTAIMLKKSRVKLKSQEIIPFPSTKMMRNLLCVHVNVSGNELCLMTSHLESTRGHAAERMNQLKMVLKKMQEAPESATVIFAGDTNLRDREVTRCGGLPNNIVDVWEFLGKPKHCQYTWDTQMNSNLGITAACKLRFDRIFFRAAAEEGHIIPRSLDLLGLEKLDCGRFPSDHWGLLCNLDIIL
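Evaluation: % inhibition relative to enzyme-containing and enzyme-free wells. Material: recombinant human TDP2. Benchmarks: enzyme-free and DMSO wells. Timing: enzyme reaction with compound for 2 h at 37 °C. Compound dosing: 12.8 µM only. Measured by: p-Nitrophenol epi absorbance. Reagent: T5PNP substrate at 5 mM, a TopII-DNA adduct mimic. Replication: single well per compound.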
PRMT1 FP inh: blocks human protein arginine methyltransferase 1; inhibition, % at 2.79 µM; 370,000 compounds, 1.3% hits; Q99873; recombinant PRMT1, activity-based probe fluorescence polarization;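 active means inhibition above about 21% made by adding two undisclosed values, limit read from the data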
CTSL1 counter: counter-screen for PFM18AAP inhibitors: inhibitors of F. hepatica cathepsin L1; recombinant F. hepatica cathepsin L1, Z-Leu-Arg-MCA fluorescence; inhibition, % at 5.96 µM; 300,000 compounds, 0.49% hits;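 active means inhibition above the mean of all tested compounds plus 3 SD, set per screening campaign, cut at about 17% in these data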;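 further: 0% = plate median of test compound wells and 100% = 1 µM Z-Phe-Ala-diazomethylketone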
PAD4 inh: blocks human protein arginine deiminase 4; recombinant PAD4, RCA probe fluorescence polarization; inhibition, % at 6.36 µM; 330,000 compounds, 0.41% hits; Q9UM07;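 active means percent inhibition above a cutoff equal to the mean of all tested compounds plus 3 SD, cut at about 15% in these data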;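 further: 0% = PAD4 with RCA probe and DMSO and 100% = probe without PAD4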
GSTO1 counter: GSTO1 inhibition, counter-screen for RBBP9 inhibitors. P78417. AID 1974. 300,000 compounds, 1.1% hits. inhibition, % at 5.96 µM. recombinant GSTO1, activity-based probe fluorescence polarization;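 active means inhibition above the campaign mean inhibition plus 3 SD, cut at about 35% in these data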;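 further: 0% = GSTO1-1 with DMSO and 100% = wells lacking GSTO1-1 enzyme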
TDP2 inh conf: human TDP2 inhibition, confirmation; shares compounds with TDP2 inh; recombinant human TDP2, absorbance read-out; inhibition, % at 12.8 µM; 1,100 compounds, 22% hits; in the data active means inhibition above about 25%;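 further: 0% = vehicle with enzyme and 100% = no enzyme buffer only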
Numbers without * were called inactive; / = no result shown. Hits are enriched below; roughly 2.5% of the tested compounds scored in any of these assays.

SMILES | TDP2 inh | PRMT1 FP inh | CTSL1 counter | PAD4 inh | GSTO1 counter | TDP2 inh conf
CC(C)CNc1cccc2c1S(=O)(=O)N(Cc1cn(Cc3cccc(F)c3)nn1)Cc1ccccc1O2 | -3 | 0 | / | / | / | /
CCOc1ccc2nc(N/C(N)=N/C(=S)Nc3cccc(C)c3)nc(C)c2c1 | 0 | -5 | 2 | -2 | -8 | /
O=C1C=C(Nc2cccnc2)c2ccccc2C1=O | 72* | 1 | / | / | / | 59*
N#CC(C#N)=C1NC(N)=C(C#N)C(c2ccccc2)=C1C#N | 32* | 18 | 3 | 3 | -5 | 29*
Cc1[nH]n(-c2ccc(Cl)cc2)c(=O)c1/C=N/c1nnc(-c2ccccc2)s1 | 37* | 1 | 1 | -5 | 14 | 20
CCOC(=O)c1cnc(-n2nc(C)cc2C)[nH]c1=O | 7 | 1 | 0 | 2 | -6 | /
Nc1ccccc1SCC(=O)Nc1ccc(N2CCOCC2)cc1 | 28* | -2 | 2 | -8 | 11 | 7
Nc1c(C(=O)OCC(=O)NCc2ccccc2)[nH]c(=O)[nH]c1=O | 49* | 4 | 5 | -11 | 19 | -3
O=[N+]([O-])c1ccc2c(c1)nnn2-c1ccccc1 | 24* | 1 | 3 | -1 | 2 | 5
CC(=O)c1cccc(-n2c(CCC(=O)O)ccc2-c2ccccc2)c1 | -10 | 16 | -2 | -13 | -5 | /
O=C1C(NS(=O)(=O)c2ccccc2)=C(N2CCN(c3ccc(F)cc3)CC2)C(=O)c2ccccc21 | 3 | 6 | 5 | -4 | 20 | /
COc1ccc(CNS(=O)(=O)c2cc3c(cc2Br)CC(C)N3C(C)=O)cc1 (centres undefined) | 6 | -1 | / | / | / | /
COc1ccc(CCc2nnc(N)s2)cc1OC | 22 | 1 | 1 | 3 | 1 | /
CCc1ccc(NC(=O)CSc2ccc(-c3ccco3)nn2)cc1 | -6 | 2 | 0 | -2 | -4 | /
O=C(CCN1C(=O)/C(=C/c2ccccc2Cl)SC1=S)NN1CCOCC1 | 0 | 3 | -2 | -10 | 7 | /
O=C(c1nc2ccccn2c1CNCCCn1cccn1)N1CCCC1 | 28* | 4 | -3 | 1 | -5 | -8
Cc1[nH]n(-c2ccccc2)c(=O)c1C=NCc1ccncc1 | 27* | -3 | -5 | -2 | -8 | 3
C[C@@H]1O[C@@H](n2c3ccc(Cl)cc3c3ccc4c5cc(Cl)ccc5[nH]c4c32)[C@H](O)[C@H](O)[C@H]1O | -9 | 2 | / | / | / | /
COC(=O)c1cc(C(c2ccccc2O)C2CCCO2)n2cccc(C(C)(C)C)c12 (centres undefined) | -2 | -1 | / | / | / | /
CCOC(=O)CSC1=NC(=O)/C(=C/c2ccc(Br)cc2)S1 | 25* | 5 | 3 | -6 | 29 | 4
O=C1C2CCCCN2C(=O)N1CCN1CCN(c2ccc([N+](=O)[O-])cc2)CC1 (centres undefined) | -6 | -1 | 5 | -1 | 4 | /
CN1c2ccccc2C(C)(C)C12C=Nc1c(cc(N3CCOCC3)c3ccccc13)O2 (centres undefined) | 53* | 0 | / | / | / | 12
COc1ccccc1C(=O)NC1CCCCN(Cc2cccc(C(F)(F)F)c2)C1=O (centres undefined) | -4 | -8 | / | / | / | /
C=CCN1[C@H](CC(C)C)COc2cccc(N3CCSCC3)c2S1(=O)=O | 6 | 5 | / | / | / | /
O=C1CCC[C@H]2C[C@H](NCc3cccc(Cl)c3)CC[C@]23CCCN13 | 5 | -2 | / | / | / | /
CC(C)c1ccc(NC(=O)/C(C#N)=C/c2ccncc2)cc1 | 24* | 0 | 1 | 3 | -1 | 5
Cc1nnc(N2C(=O)C(=O)/C(=C(/O)c3ccc4c(c3)CC(C)O4)C2c2ccccc2F)s1 (centres undefined) | 37* | 6 | 0 | -2 | -4 | -5
O=C1CC(c2ccccc2)c2ccccc21 (centres undefined) | 2 | -1 | 2 | -1 | 5 | /
COc1ccc2ccccc2c1C=Nn1c(-c2n[nH]c3c2CCC3)n[nH]c1=S | -6 | 3 | / | / | / | /
CCOC(=O)c1c2c(n(Cc3ccccc3)c1C)C(=O)C(=O)c1ccccc1-2 | 51* | 0 | / | / | / | 73*
